How the values were obtained:
Format in all cases: functional
EKVX = assay: Growth inhibition of human EKVX cells after 48 hrs by sulforhodamine B assay
In short: (§1)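 NCI 60-human-tumor-cell-line panel, with compounds tested over a 5-log dose range. Values are taken from dose-response curves as log10 molar concentrations: GI50 is 50% net growth inhibition, TGI is total growth inhibition, and LC50 is 50% net cell death.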

KM12 = assay: Growth inhibition of human KM12 cells after 48 hrs by sulforhodamine B assay; conditions: KM12, 48 h; in short: as §1
SK-OV-3 = assay: Growth inhibition of human SKOV3 cells after 48 hrs by sulforhodamine B assay; conditions: SK-OV-3, 48 h; in short: as §1
HT-29 = assay: Growth inhibition of human HT-29 cells after 48 hrs by sulforhodamine B assay; conditions: HT-29, 48 h; in short: as §1
SN12C = assay: Growth inhibition of human SN12C cells after 48 hrs by sulforhodamine B assay
In short: (§2)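 Run in the NCI 60-human-tumour-cell-line panel, tested over a 5-log dose range. Dose–response curves gave three values per cell line, each as a log10 molar concentration: GI50 (50% inhibition of net cell growth), TGI (total inhibition of net growth) and LC50 (50% net cell death). The mean graph midpoint is the arithmetic mean over all lines, with insensitive lines entered at the highest concentration tested.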

NCI/ADR-RES = assay: Growth inhibition of human NCI/ADR-RES cells after 48 hrs by sulforhodamine B assay; in short: as §1
CAKI-1 = assay: Growth inhibition of human Caki1 cells after 48 hrs by sulforhodamine B assay; conditions: CAKI-1, 48 h; in short: as §1
UACC-62 = assay: Growth inhibition of human UACC62 cells after 48 hrs by sulforhodamine B assay; conditions: UACC-62, 48 h; in short: as §2
TK-10 = assay: Growth inhibition of human TK10 cells after 48 hrs by sulforhodamine B assay; conditions: TK-10, 48 h; in short: as §2
OVCAR-3 = assay: Growth inhibition of human OVCAR-3 cells after 48 hrs by sulforhodamine B assay; conditions: OVCAR-3, 48 h; in short: as §1
NCI-H226 = assay: Growth inhibition of human NCI-H226 cells after 48 hrs by sulforhodamine B assay; conditions: NCI-H226, 48 h; in short: as §1
A498 = assay: Growth inhibition of human A498 cells after 48 hrs by sulforhodamine B assay; conditions: A498, 48 h; in short: as §1
BT-549 = assay: Growth inhibition of human BT549 cells after 48 hrs by sulforhodamine B assay; conditions: BT-549, 48 h; in short: as §1
K562 = assay: Growth inhibition of human K562 cells after 48 hrs by sulforhodamine B assay; conditions: K562, 48 h; in short: as §1
HL-60(TB) = assay: Growth inhibition of human HL-60(TB) cells after 48 hrs by sulforhodamine B assay; conditions: HL-60, 48 h
In short: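 Tested only on compounds active in a three-line prescreen, in the NCI 60-human-tumour-cell-line panel over a 5-log dose range. Values come from dose–response curves as log10 molar GI50, the concentration inhibiting 50% net cell growth. Log10 TGI (total growth inhibition) and log10 LC50 (50% net cell death) were derived too. Mean graph midpoints include insensitive lines at the highest concentration tested.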

NCI-H460 = assay: Growth inhibition of human NCI-H460 cells after 48 hrs by sulforhodamine B assay; conditions: NCI-H460, 48 h; in short: as §1
786-0 = assay: Growth inhibition of human 786-0 cells after 48 hrs by sulforhodamine B assay; conditions: 786-0, 48 h; in short: as §1
NCI-H522 = assay: Growth inhibition of human NCI-H522 cells after 48 hrs by sulforhodamine B assay; conditions: NCI-H522, 48 h; in short: as §1
UO-31 = assay: Growth inhibition of human UO31 cells after 48 hrs by sulforhodamine B assay; conditions: UO-31, 48 h; in short: as §2
HOP-92 = assay: Growth inhibition of human HOP92 cells after 48 hrs by sulforhodamine B assay; conditions: HOP-92, 48 h; in short: as §1
SF-539 = assay: Growth inhibition of human SF539 cells after 48 hrs by sulforhodamine B assay; conditions: SF-539, 48 h; in short: as §1
OVCAR-4 = assay: Growth inhibition of human OVCAR4 cells after 48 hrs by sulforhodamine B assay; conditions: OVCAR-4, 48 h; in short: as §1
HOP-62 = assay: Growth inhibition of human HOP62 cells after 48 hrs by sulforhodamine B assay; conditions: HOP-62, 48 h; in short: as §1
MDA-MB-231 = assay: Growth inhibition of human MDA-MB-231 cells after 48 hrs by sulforhodamine B assay; conditions: MDA-MB-231, 48 h; in short: as §1
M14 = assay: Growth inhibition of human M14 cells after 48 hrs by sulforhodamine B assay; conditions: M14, 48 h; in short: as §1
HCT-15 = assay: Growth inhibition of human HCT15 cells after 48 hrs by sulforhodamine B assay; conditions: HCT-15, 48 h; in short: as §1
[1] = read-out: pLC50 (the source's name) (converted)

Work on `Nc1cc(N)c2nc(-c3ccccc3)c(Sc3ccc(F)cc3)nc2c1` yielded a GI50 (EKVX) of 20.4 µM, an LC50 (50% net cell kill) (EKVX) of 83.2 µM and a TGI (EKVX; read-out: pTGI (converted)) of 41.7 µM. The GI50 (KM12) was 20.9 µM, the LC50 (50% net cell kill) (KM12) was > 100 µM and the TGI (KM12; read-out: pTGI (converted)) was 49 µM. It also gave a GI50 (SK-OV-3) of 15.8 µM, a CC50 (SK-OV-3; [1]) of 63.1 µM and a TGI (SK-OV-3; read-out: pTGI (converted)) of 31.6 µM. The GI50 (HT-29) was 17.8 µM, the LC50 (HT-29) was > 100 µM and the TGI (HT-29; read-out: pTGI (converted)) was 45.7 µM. For the same molecule, the GI50 (SN12C) was > 100 µM, the CC50 (SN12C; [1]) was > 100 µM and the TGI (SN12C; read-out: pTGI (converted)) was > 100 µM. It also gave a GI50 (NCI/ADR-RES) of 16.6 µM, a CC50 (NCI/ADR-RES; [1]) of 72.4 µM and a TGI (NCI/ADR-RES; read-out: pTGI (converted)) of 34.7 µM. The GI50 (CAKI-1) was > 100 µM, the CC50 (CAKI-1; [1]) was > 100 µM and the TGI (CAKI-1; read-out: pTGI (converted)) was > 100 µM. For the same molecule, the GI50 (UACC-62) was 16.6 µM, the CC50 (UACC-62; [1]) was 60.3 µM and the TGI (UACC-62; read-out: pTGI (converted)) was 31.6 µM. For the same molecule, the GI50 (TK-10) was > 100 µM, the CC50 (TK-10; [1]) was > 100 µM and the TGI (TK-10; read-out: pTGI (converted)) was > 100 µM. The GI50 (OVCAR-3) was 16.2 µM, the CC50 (OVCAR-3; [1]) was 69.2 µM and the TGI (OVCAR-3; read-out: pTGI (converted)) was 33.9 µM. The GI50 (NCI-H226) was 19.1 µM, the LC50 (NCI-H226) was > 100 µM and the TGI (NCI-H226; read-out: pTGI (converted)) was 46.8 µM. The GI50 (A498) was > 100 µM, the CC50 (A498; [1]) was > 100 µM and the TGI (A498; read-out: pTGI (converted)) was > 100 µM. For the same molecule, the GI50 (BT-549) was 21.9 µM, the CC50 (BT-549; [1]) was 89.1 µM and the TGI (BT-549; read-out: pTGI (converted)) was 43.7 µM. For the same molecule, the GI50 (K562) was 39.8 µM, the LC50 (K562) was > 100 µM and the TGI (K562; read-out: pTGI (converted)) was 38.9 µM. For the same molecule, the GI50 (HL-60(TB)) was 38.9 µM, the LC50 (HL-60(TB)) was > 100 µM and the TGI (HL-60(TB); read-out: pTGI (converted)) was > 100 µM. The GI50 (NCI-H460) was 21.9 µM, the LC50 (50% net cell kill) (NCI-H460) was > 100 µM and the TGI (NCI-H460; read-out: pTGI (converted)) was 66.1 µM. For the same molecule, the GI50 (786-0) was > 100 µM, the CC50 (786-0; [1]) was > 100 µM and the TGI (786-0; read-out: pTGI (converted)) was > 100 µM. For the same molecule, the GI50 (NCI-H522) was > 100 µM, the LC50 (NCI-H522) was > 100 µM and the TGI (NCI-H522; read-out: pTGI (converted)) was > 100 µM. The GI50 (UO-31) was > 100 µM, the CC50 (UO-31; [1]) was > 100 µM and the TGI (UO-31; read-out: pTGI (converted)) was > 100 µM. For the same molecule, the GI50 (HOP-92) was 22.9 µM, the LC50 (50% net cell death) (HOP-92) was > 100 µM and the TGI (HOP-92; read-out: pTGI (converted)) was 55 µM. The GI50 (SF-539) was 21.4 µM, the LC50 (SF-539) was 75.9 µM and the TGI (SF-539; read-out: pTGI (converted)) was 39.8 µM. The GI50 (OVCAR-4) was 22.9 µM, the CC50 (OVCAR-4; [1]) was > 100 µM and the TGI (OVCAR-4; read-out: pTGI (converted)) was 56.2 µM. The GI50 (HOP-62) was 16.6 µM, the LC50 (HOP-62) was 70.8 µM and the TGI (HOP-62; read-out: pTGI (converted)) was 34.7 µM. The GI50 (MDA-MB-231) was 17.4 µM, the CC50 (MDA-MB-231; [1]) was 83.2 µM and the TGI (MDA-MB-231; read-out: pTGI (converted)) was 38 µM. For the same molecule, the GI50 (M14) was 15.8 µM, the CC50 (M14; [1]) was 58.9 µM and the TGI (M14; read-out: pTGI (converted)) was 30.9 µM. For the same molecule, the GI50 (HCT-15) was 13.5 µM, the LC50 (HCT-15) was 56.2 µM and the TGI (HCT-15; read-out: pTGI (converted)) was 27.5 µM.

Source: ChEMBL document CHEMBL1137710, “Synthesis and in vitro antitumor activity of new quinoxaline derivatives” (2009)
